In ChEMBL document CHEMBL4359883, “4(1H)-quinolone derivatives overcome acquired resistance to anti-microtubule agents by targeting the colchicine site of β-tubulin” (Eur J Med Chem, 2019) one finds Activity and IC50 data, which are given here for two molecules.

The target of assay [1] is T1, Tubulin (Homo sapiens) (UniProt P68371+Q9H4B7+P0DPH7+P68366+Q13509+Q71U36+P04350+Q3ZCM7+P07437+P68363+Q9BQE3+Q6PEY2+Q13885+Q9BVA1+Q9BUF5). The assay can be described thus: Induction of microtubule depolymerization in human NCI-H1975 cells at 40 nM after 6 hrs by DAPI staining based DAPI staining based confocal microscopic analysis. The class given is cell-based. The method in brief:
(§1)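 Cells exposed for 6 h, fixed in 3.7% paraformaldehyde, permeabilized with 0.1% Triton X-100. Stained with anti-α-tubulin (1:1000) overnight at 4 °C, FITC secondary 1 h at 37 °C, nuclei counterstained with DAPI. Imaged by confocal laser scanning microscopy.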

Assay [2] relates to SAS. The assay can be described thus: Antiproliferative activity against human SAS cells assessed as reduction in cell viability after 72 hrs by MTS assay. The class given is functional, cell-based. Summed up:
(§2)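 Cells plated at 2000/well, cultured overnight, then exposed to a range of compound concentrations for 72 h. MTS reagent added for 1–4 h at 37 °C and absorbance read at 490 nm. Cultured in RPMI 1640 or DMEM with 10% heat-inactivated FBS under 5% CO2. Data are the mean of three determinations.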

In assay [3] the target is Tubulin beta (Homo sapiens) (UniProt P68371+Q9H4B7+Q13509+P04350+Q3ZCM7+P07437+Q13885+Q9BVA1+Q9BUF5+A6NNZ2). The assay can be described thus: Binding affinity to beta tubulin in human NCI-H1975 cells incubated for overnight by immunoblotting based pull down assay. The assay is classed as cell-based. The method in brief:
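H1975 lysate in RIPA buffer with protease inhibitors incubated overnight at 4 °C with compound-conjugated magnetic beads or control beads. Beads washed five times with PBS, and bound proteins detected by SDS-PAGE immunoblotting with ECL.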
On the technique in general: In western blotting, separated proteins are transferred to a membrane and probed.

For assay [4], the system named is NCI-H1975. The experiment in a line: Cell cycle arrest in human NCI-H1975 cells assessed as increase in cell population at sub-G1 phase after 24 hrs by propidium iodide-staining based flow cytometry. The assay is classed as functional. The method in brief: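 Cells treated for 24 h, then trypsinized and fixed overnight in ice-cold 70% ethanol. Stained for 30 min with propidium iodide (10 µg/mL) plus RNase (20 µg/mL), and DNA content measured by flow cytometry. Mean ± SD.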

For assay [5], the system named is PC-3. The experiment in a line: Antiproliferative activity against human PC3 cells assessed as reduction in cell viability after 72 hrs by MTS assay. The class given is functional, cell-based. Particulars: PC-3, 72 h. The method in brief: as §2
The target in assay [6] is T1, Tubulin (Homo sapiens). The experiment in a line: Binding affinity to tubulin (unknown origin) assessed as increase complex formation with compound by SPR analysis. The class given is protein-complex assay. Summed up:
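Biotin-tubulin (50 µg/mL) captured on a streptavidin chip to about 3,000 RU, with remaining sites blocked by biocytin and a free flow cell as reference. Compound injected at different concentrations in HBS-EP+ (pH 7.4) at 25 °C. KD obtained from steady-state fitting.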
On the technique in general: Surface plasmon resonance follows binding to a sensor surface in real time, without labels.

Assay [7] concerns the target Tubulin alpha (Homo sapiens) (UniProt P0DPH7+P68366+Q71U36+P68363+Q9BQE3+Q6PEY2+A6NHL2+Q9NY65). The experiment in a line: Induction of microtubule depolymerization in human CL1-0 cells assessed as increase in alpha tubulin soluble form by immunoblot analysis. The class given is cell-based. The method in brief:
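Lysate spun at 16,000 rpm for 15 min at room temperature. Soluble (monomer) and particulate (polymer) fractions immunoblotted for α-tubulin.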

The subject of assay [8] is OVCAR-3. The experiment in a line: Antiproliferative activity against human OVCAR3 cells assessed as reduction in cell viability after 72 hrs by MTS assay. The class given is functional, cell-based. The conditions noted are these: OVCAR-3, 72 h. The method in brief:
as §2

A short description of assay [9]: Antiproliferative activity against human 82T cells assessed as reduction in cell viability after 72 hrs by MTS assay. The class given is functional, cell-based. The method in brief:
as §2

The subject of assay [10] is DU-145. The experiment in a line: Antiproliferative activity against human DU145 cells assessed as reduction in cell viability after 72 hrs by MTS assay. The assay is classed as functional, cell-based. Particulars: DU-145, 72 h. The method in brief: as §2
In general terms: Tetrazolium dyes change colour on reduction, which living cells bring about.

In assay [11] the test system is PC-9. The experiment in a line: Antiproliferative activity against human PC9 cells assessed as reduction in cell viability after 72 hrs by MTS assay. The assay is classed as functional, cell-based. The conditions noted are these: PC-9, 72 h. The method in brief:
as §2

Assay [12] relates to COLO 205. The assay can be described thus: Antiproliferative activity against human COLO205 cells assessed as reduction in cell viability after 72 hrs by MTS assay. The class given is functional, cell-based. The conditions noted are these: COLO 205, 72 h. The method in brief:
as §2

The test system of assay [13] is MDA-MB-231. The experiment in a line: Antitumour activity against human MDA-MB-231 cells xenografted in Balb/c mouse assessed as […] at 8 mg/kg, ip administered three times per week and measured on day 35 (reference value: 218 +/- 20.9 mm3). The assay is classed as functional. Summed up: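 MDA-MB-231 tumours established in the right flank of 6-week-old BALB/c nude mice. Compound dissolved in DMSO was given ip three times weekly, with a DMSO vehicle group. Tumour volume calculated as 0.5W²L, measured before each dose and compared on day 35.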

Assay [14] relates to NCI-H1975. The experiment in a line: Induction of apoptosis in human NCI-H1975 cells assessed as increase in p-HH3 expression at 25 to 50 nM after 24 hrs by immunoblotting analysis. The class given is functional, cell-based.
For assay [15], the species on record is Homo sapiens. The experiment in a line: Induction of morphological changes in human KBtax cells assessed as disruption of mitotic spindle arrangement at 30 nM after 6 hrs by DAPI staining based confocal microscopic analysis. The class given is functional, cell-based. The method in brief:
as §1

Assay [16] has as its system NCI-H1975. The assay can be described thus: Antitumour activity against human NCI-H1975 cells xenografted in Balb/c mouse assessed as tumour size at 4 mg/kg, ip administered three times per week and measured on day 21 (reference value: 2153 +/- 126.3 mm3). The class given is functional. Summed up:
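H1975 tumours grown in the right flank of 6-week-old BALB/c nude mice. DMSO vehicle or 4 or 8 mg/kg compound in DMSO given ip three times weekly. Tumour volume calculated as 0.5W²L before each dose and compared on day 21.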

Active and inactive are the calls of the source. The calls are words filed in the database; no cut-off is given here.

Take `CCOC(=O)c1ccc2nc(-c3ccccc3)cc(O)c2c1`: the outcome in [1], in assay [3] and in assay [7] was Active. Besides, the IC50 in assay [2] stood at 78 nM; in [5], 45 nM; in assay [8], 28 nM; in assay [9], 35 nM; in assay [10] it was 47 nM; in [11], 17 nM. For the same molecule, the IC50 in [12] came to 57 nM. The Activity entry in [4] and in assay [6] was “Dose-dependent effect” throughout.
Take `CCOC(=O)c1ccc2[nH]c(-c3cccc(F)c3)cc(=O)c2c1`: the values for the Activity in assay [13] and in assay [16] were 73.6 mm3 and 1333 mm3, respectively. The outcome in assay [14] and in [15] was Active.

What is called IC50 is the concentration needed to halve the response being measured.
